Activity calls are given as the source filed them. The rule behind the calls is not given here.
Legend:
[1] = Cytotoxicity against human Aspc-1 cells by crystal violet staining; assay type: functional, cell-based; details: ASPC1
Summary of the method: (§1)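 Cells plated at 5000–10,000 per well and left 24 h, then exposed to drug in medium for the set time at 37°C, 5% CO2. Washed with PBS, fixed 15 min in 4% paraformaldehyde and stained 5 min with 0.5% crystal violet in methanol. Lysed in 1% SDS, OD read at 570 nm with untreated cells as 100%. IC50 fitted by nonlinear sigmoidal regression over at least five concentrations, each in triplicate; three independent experiments.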

[2] = Cytotoxicity against human Colo-357 cells expressing MRP5 assessed as cell killing at 3 uM after 48 hrs using propidium iodide staining by cytofluorometric analysis; assay type: functional, COLO357
Summary of the method: (§2)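 Colo-357 cells stably transfected with pcDNA3.1/hygro-MRP5 or empty vector were cultured with 5-FU (1–33 M) for 48 h. Cells were harvested, stained with 2 g/ml propidium iodide in PBS for 5 min at 4°C in the dark, and PI uptake was read by flow cytometry (10,000 cells, debris gated out). Values are the percentage of dead cells from three assays in triplicate.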

[3] = Cytotoxicity against human Patu-02 cells by crystal violet staining; assay type: functional, cell-based; summary of the method: as §1
[4] = Cytotoxicity against human Colo-357 cells assessed as cell killing at 1 uM after 48 hrs using propidium iodide staining by cytofluorometric analysis; assay type: functional, COLO357; summary of the method: as §2
[5] = Cytotoxicity against human Patu-S cells by crystal violet staining; assay type: functional, cell-based; summary of the method: as §1
PaTu 8988t = assay: Induction of thymidylate synthase expression in human Patu-T cells after 6 months by RT-PCR analysis relative to control; assay type: functional, cell-based
Summary of the method: (§3)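 Patu-8988T cells were cultured 6 months with increasing 5-FU, then kept at least 1 week drug-free. Transcripts were quantified by real-time RT-PCR on 20 ng cDNA with a Tris/KCl/MgCl2 platinum Taq master mix and ROX reference. Expression is reported relative to untreated parental Patu-T cells.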

COLO357 = assay: Cytotoxicity against human Colo-357 cells expressing MRP5 assessed as cell killing after 48 hrs using propidium iodide staining by cytofluorometric analysis; assay type: functional, cell-based; summary of the method: as §2
[6] = Cytotoxicity against human Colo-357 cells assessed as cell killing at 3 uM after 48 hrs using propidium iodide staining by cytofluorometric analysis; assay type: functional, COLO357; summary of the method: as §2
[7] = Cytotoxicity against human Patu-02 cells assessed as increase of cell death at 33 uM after 48 hrs using propidium iodide staining by cytofluorometric analysis; assay type: functional
Summary of the method: (§4)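 Patu-02 cells stably transfected with an MRP5 siRNA expression vector or empty vector (hygromycin B selected, single-cell cloned, RT-PCR screened) were exposed to 5-FU (3.3–100 M) for 48 h. Cell death was measured as PI uptake (2 g/ml, 5 min, 4°C, dark) by flow cytometry on 10,000 gated cells. Three assays were run in triplicate.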

DAN-G = assay: Cytotoxicity against human DAN-G cells by crystal violet staining; assay type: functional, cell-based; summary of the method: as §1
[8] = Cytotoxicity against human PANC1 cells by crystal violet staining; assay type: functional, cell-based; details: PANC-1; summary of the method: as §1
[9] = Cytotoxicity against human Colo-357 cells assessed as cell killing at 33 uM after 48 hrs using propidium iodide staining by cytofluorometric analysis; assay type: functional, COLO357; summary of the method: as §2
MRP5 [10] = assay: Induction of MRP5 expression in human MRP5 vector transfected Colo-357 cells by RT-PCR analysis relative to control; assay type: cell-based, COLO357; details: Colo-357 cells transfected with human MRP5 vector, read-out: FC
Summary of the method: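 Colo-357 cells were transfected with pcDNA3.1/hygro-MRP5 or empty vector, split after 48 h and selected in hygromycin B. MRP5 mRNA was measured by quantitative real-time RT-PCR (20 ng cDNA) relative to the vector-only clone.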

MRP4 = assay: Induction of MRP4 expression in human Patu-T cells after 6 months by RT-PCR analysis relative to control; assay type: cell-based, PaTu 8988t; details: read-out: FC; summary of the method: as §3
MRP5 [11] = assay: Induction of MRP5 expression in human Patu-T cells after 6 months by RT-PCR analysis relative to control; assay type: cell-based, PaTu 8988t; details: read-out: FC; summary of the method: as §3
[12] = Cytotoxicity against human MRP5 knockdown Patu-02 cells assessed as increase of cell death at 10 uM after 48 hrs using propidium iodide staining by cytofluorometric analysis; assay type: functional; summary of the method: as §4
[13] = Cytotoxicity against human MRP5 knockdown Patu-02 cells assessed as increase of cell death at 3.3 uM after 48 hrs using propidium iodide staining by cytofluorometric analysis; assay type: functional; summary of the method: as §4
[14] = Cytotoxicity against human Colo-357 cells assessed as cell killing at 10 uM after 48 hrs using propidium iodide staining by cytofluorometric analysis; assay type: functional, COLO357; summary of the method: as §2
[15] = Cytotoxicity against human T3M4 cells by crystal violet staining; assay type: functional, cell-based; summary of the method: as §1
[16] = Cytotoxicity against human Patu-02 cells assessed as increase of cell death at 3.3 uM after 48 hrs using propidium iodide staining by cytofluorometric analysis; assay type: functional; summary of the method: as §4
[17] = Cytotoxicity against human Colo-357 cells expressing MRP5 assessed as cell killing at 33 uM after 48 hrs using propidium iodide staining by cytofluorometric analysis; assay type: functional, COLO357; summary of the method: as §2
[18] = Cytotoxicity against human Patu-T cells by crystal violet staining; assay type: functional, cell-based; details: PaTu 8988t; summary of the method: as §1
[19] = Cytotoxicity against human Colo-357 cells expressing MRP5 assessed as cell killing at 1 uM after 48 hrs using propidium iodide staining by cytofluorometric analysis; assay type: functional, COLO357; summary of the method: as §2
[20] = Cytotoxicity against human 5-FU-resistant Patu-T cells by crystal violet staining; assay type: functional, cell-based; details: PaTu 8988t
Summary of the method: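 Patu-8988T subclones were selected with rising 5-FU over 6 months, then kept drug-free at least 1 week. Cells were plated at 5000–10,000/well, left 24 h, then drug-exposed. They were fixed in 4% paraformaldehyde, stained with 0.5% crystal violet in methanol, lysed in 1% SDS, and read at OD 570 nm against untreated cells (100%). At least five concentrations were tested in triplicate, and IC50 was obtained by sigmoidal nonlinear regression.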

[21] = Cytotoxicity against human Patu-02 cells assessed as increase of cell death at 100 uM after 48 hrs using propidium iodide staining by cytofluorometric analysis; assay type: functional; summary of the method: as §4
[22] = biological target: T1, ATP-binding cassette sub-family C member 5 (Homo sapiens, UniProt O15440); assay: Activity at MRP5 in human Colo-357 cells assessed as decrease of drug accumulation after 2 hrs relative to wild type cells; assay type: ADME, cell-based; design: scale not given: the % may be the effect or the level left; details: colo357, 2 h
Summary of the method: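 Stably transfected Colo-357 (pcDNA3.1/hygro-MRP5 vs empty vector, hygromycin B selected), subconfluent, seeded in triplicate, grown overnight, then incubated at 37°C with 7.6 M [14C]5-FU (0.4 Ci/ml, 52 mCi/mmol) for timed intervals. Washed with ice-cold PBS, lysed in 0.2% SDS, scintillation counted, normalised to protein.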

[23] = biological target: T1, ATP-binding cassette sub-family C member 5; assay: Activity at MRP5 in human Colo-357 cells assessed as increase of drug efflux after 60 mins relative to wild type cells; assay type: ADME, cell-based; details: colo357, 1 h
Summary of the method: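 Transfected Colo-357 cells seeded in triplicate were preloaded 2 h with [14C]5-FU in energy-depletion medium (glucose-free, pyruvate-free, sodium azide). After two washes, medium was switched to ordinary drug-free growth medium, and medium radioactivity was sampled at time points over 60 min. Results are expressed as released radioactivity relative to radioactivity accumulated during loading.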

[24] = Cytotoxicity against human MRP5 knockdown Patu-02 cells assessed as increase of cell death at 33 uM after 48 hrs using propidium iodide staining by cytofluorometric analysis; assay type: functional; summary of the method: as §4
[25] = Cytotoxicity against human Colo-357 cells expressing MRP5 assessed as cell killing at 10 uM after 48 hrs using propidium iodide staining by cytofluorometric analysis; assay type: functional, COLO357; summary of the method: as §2
[26] = Cytotoxicity against human MRP5 knockdown Patu-02 cells assessed as increase of cell death at 100 uM after 48 hrs using propidium iodide staining by cytofluorometric analysis; assay type: functional; summary of the method: as §4
[27] = Cytotoxicity against human Colo-357 cells by crystal violet staining; assay type: functional, cell-based; details: COLO357; summary of the method: as §1
[28] = Cytotoxicity against human Patu-02 cells assessed as increase of cell death at 10 uM after 48 hrs using propidium iodide staining by cytofluorometric analysis; assay type: functional; summary of the method: as §4
[29] = Induction of BCRP expression in human Patu-T cells after 6 months by RT-PCR analysis relative to control; assay type: ADME, cell-based; details: patu 8988t, 4383 h; summary of the method: as §3

T1 sequence (O15440 whole entry): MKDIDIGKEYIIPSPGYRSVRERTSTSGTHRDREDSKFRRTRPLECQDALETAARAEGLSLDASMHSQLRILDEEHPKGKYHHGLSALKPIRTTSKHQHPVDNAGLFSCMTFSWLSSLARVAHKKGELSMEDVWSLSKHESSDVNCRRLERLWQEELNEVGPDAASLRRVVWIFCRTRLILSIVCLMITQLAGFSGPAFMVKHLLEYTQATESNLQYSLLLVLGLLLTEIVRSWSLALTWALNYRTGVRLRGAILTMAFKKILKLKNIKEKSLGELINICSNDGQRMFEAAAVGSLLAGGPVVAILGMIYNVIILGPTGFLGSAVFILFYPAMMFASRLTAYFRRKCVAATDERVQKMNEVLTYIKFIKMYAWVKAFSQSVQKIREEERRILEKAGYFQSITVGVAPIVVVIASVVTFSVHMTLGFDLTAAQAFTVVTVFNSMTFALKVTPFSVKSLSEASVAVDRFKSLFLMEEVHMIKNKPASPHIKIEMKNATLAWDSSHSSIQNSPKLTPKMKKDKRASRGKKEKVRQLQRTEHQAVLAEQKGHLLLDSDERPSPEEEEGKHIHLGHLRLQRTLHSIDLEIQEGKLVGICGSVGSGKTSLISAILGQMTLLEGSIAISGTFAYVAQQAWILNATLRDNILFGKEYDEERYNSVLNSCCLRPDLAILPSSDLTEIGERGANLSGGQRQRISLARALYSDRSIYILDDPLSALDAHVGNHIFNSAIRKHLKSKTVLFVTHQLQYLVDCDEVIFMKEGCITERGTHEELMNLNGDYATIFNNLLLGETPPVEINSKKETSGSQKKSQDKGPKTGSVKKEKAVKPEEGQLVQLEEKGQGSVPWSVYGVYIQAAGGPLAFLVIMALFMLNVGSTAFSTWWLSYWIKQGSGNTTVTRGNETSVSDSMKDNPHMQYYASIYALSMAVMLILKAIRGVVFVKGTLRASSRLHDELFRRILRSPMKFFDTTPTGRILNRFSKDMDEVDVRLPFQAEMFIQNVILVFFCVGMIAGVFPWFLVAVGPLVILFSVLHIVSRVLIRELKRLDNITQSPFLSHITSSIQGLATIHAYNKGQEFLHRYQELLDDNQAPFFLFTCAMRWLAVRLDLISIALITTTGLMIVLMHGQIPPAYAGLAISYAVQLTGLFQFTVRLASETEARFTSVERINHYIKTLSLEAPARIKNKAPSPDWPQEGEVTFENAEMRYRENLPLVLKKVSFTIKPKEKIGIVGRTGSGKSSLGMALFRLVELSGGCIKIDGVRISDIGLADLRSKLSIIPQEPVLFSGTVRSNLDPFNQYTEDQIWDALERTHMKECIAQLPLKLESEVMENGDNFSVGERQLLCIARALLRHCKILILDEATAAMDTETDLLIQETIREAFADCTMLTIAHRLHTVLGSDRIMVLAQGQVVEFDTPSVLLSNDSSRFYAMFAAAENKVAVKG

O=c1[nH]cc(F)c(=O)[nH]1 [FLUOROURACIL]
IC50 [1]: 2.97 µM | Activity [2]: 31.2% | IC50 [3]: 3.95 µM | Activity [4]: 26.4% | IC50 [5]: 2.93 µM | Activity (PaTu 8988t): inactive | Activity (COLO357): inactive | Activity [6]: 45.4% | Activity [7]: 63% | IC50 (DAN-G): 4.38 µM | IC50 [8]: 3.94 µM | Activity [9]: 53% | fold induction (MRP5 [10]): 4.3 | fold induction at 4383 h (MRP4): 2.5 | fold induction at 4383 h (MRP5 [11]): 2.4 | Activity [12]: 53% | Activity [13]: 36% | Activity [14]: 54.6% | IC50 [15]: 0.33 µM | Activity [16]: 10% | Activity [17]: 44.9% | IC50 [18]: 2.08 µM | Activity [19]: 16.4% | IC50 [20]: 33.2 µM | Activity [21]: 66% | Activity [22]: 59.2% | fold change (FC) [23]: 2.1 | Activity [24]: 80% | Activity [25]: 39.1% | Activity [26]: 94% | IC50 [27]: 2.05 µM | Activity [28]: 27% | Activity [29]: Not Active

Nc1ccn([C@@H]2O[C@H](CO)[C@@H](O)C2(F)F)c(=O)n1 [GEMCITABINE]
IC50 [1]: 0.004 µM | IC50 [3]: 0.0034 µM | IC50 [5]: 0.0032 µM | IC50 (DAN-G): 0.0034 µM | IC50 [8]: 0.001 µM | IC50 [15]: 0.0015 µM | IC50 [18]: 0.0028 µM | IC50 [27]: 0.00036 µM

Sc1ncnc2nc[nH]c12 [MERCAPTOPURINE ANHYDROUS]
IC50 [1]: 2.45 µM | IC50 [3]: 9.69 µM | IC50 [5]: 11.1 µM | IC50 (DAN-G): 4.06 µM | IC50 [8]: 6.39 µM | IC50 [15]: 2.63 µM | IC50 [18]: 4.09 µM | IC50 [27]: 6.12 µM

Nc1nc2[nH]cnc2c(=S)[nH]1 [THIOGUANINE]
IC50 [1]: 2.8 µM | IC50 [3]: 2.26 µM | IC50 [5]: 2.21 µM | IC50 (DAN-G): 4.32 µM | IC50 [8]: 8.31 µM | IC50 [15]: 1.28 µM | IC50 [18]: 3.43 µM | IC50 [27]: 2.09 µM
